Measurements: ChEMBL document CHEMBL1138066, “Semisynthetic maytansine analogues for the targeted treatment of cancer” (J Med Chem, 2006)

Experiments:
SK-BR-3 = test: Cytotoxicity against human SK-Br-3 cell line by clonogenic plating efficiency assay after 72 hrs; format: functional, cell-based; settings: SK-BR-3, 72 h
How it was run: (§1)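 Clonogenic assay: 1000 cells per well in 6-well dishes, exposed to free maytansinoids (0 to 3 nM) for 72 h, then medium replaced with fresh medium. Colonies grown 7-10 days after plating, fixed and stained with 0.2% crystal violet in 10% formalin/PBS, counted. Surviving fraction = colonies in drug-treated wells / colonies in control wells; IC50 in nM.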

KB = test: Cytotoxicity against human KB cell line by clonogenic plating efficiency assay after 72 hrs; format: functional, cell-based; how it was run: as §1
OVCAR-3 = test: Cytotoxicity against human Ovcar3 cell line by clonogenic plating efficiency assay after 24 hrs; settings: OVCAR-3, 24 h
SW-620 = test: Cytotoxicity against human SW620 cell line by clonogenic plating efficiency assay after 24 hrs; settings: SW-620, 24 h
A-431 = test: Cytotoxicity against human A431 cell line by clonogenic plating efficiency assay after 72 hrs; format: functional, cell-based; settings: A-431, 72 h
MCF7 = test: Cytotoxicity against human MCF7 cell line by clonogenic plating efficiency assay after 72 hrs; format: functional, cell-based; settings: MCF7, 72 h
HCT-15 = test: Cytotoxicity against human HCT15 cell line by clonogenic plating efficiency assay after 72 hrs; format: cell-based; settings: HCT-15, 72 h
A-375 = test: Cytotoxicity against human A375 cell line by clonogenic plating efficiency assay after 72 hrs; format: functional, cell-based; settings: A-375, 72 h
How it was run: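 Clonogenic survival: 1000 cells per well were plated and exposed to free or antibody-conjugated maytansinoid (0 to 3 nM) for 72 h. Medium was then replaced with fresh medium, and colonies grew for a total of 7-10 days after plating. Colonies were fixed and stained with 0.2% crystal violet in 10% formalin/PBS, then counted. Surviving fraction = colonies in drug-exposed wells / colonies in control wells.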

A549 = test: Cytotoxicity against human A549 cell line by clonogenic plating efficiency assay after 72 hrs; format: functional, cell-based; settings: A549, 72 h

COc1cc2cc(c1Cl)N(C)C(=O)CC(OC(=O)[C@H](C)N(C)C(=O)CC[C@@H](C)SSC)C1(C)OC1C(C)C1CC(O)(NC(=O)O1)C(OC)/C=C/C=C(\C)C2 (stereo partly specified)
IC50 (SK-BR-3): 27 pM
IC50 (KB): 42 pM

COc1cc2cc(c1Cl)N(C)C(=O)CC(O)C1(C)OC1C(C)C1CC(O)(NC(=O)O1)C(OC)/C=C/C=C(\C)C2 (stereo unspecified) [MAYTANSINOL]
IC50 (SK-BR-3): 1200 pM
IC50 (KB): > 3000 pM

COc1cc2cc(c1Cl)N(C)C(=O)CC(OC(=O)[C@H](C)N(C)C(=O)CCC(C)SSC)C1(C)OC1C(C)C1CC(O)(NC(=O)O1)C(OC)/C=C/C=C(\C)C2 (mixture of isomers)
IC50 (SK-BR-3): 4.2 pM
IC50 (KB): 11 pM

COc1cc2cc(c1Cl)N(C)C(=O)CC(OC(=O)[C@H](C)N(C)C(=O)CCC(C)(C)SSC(C)(C)CCC(=O)N(C)[C@@H](C)C(=O)OC1CC(=O)N(C)c3cc(cc(OC)c3Cl)C/C(C)=C/C=C/C(OC)C3(O)CC(OC(=O)N3)C(C)C3OC13C)C1(C)OC1C(C)C1CC(O)(NC(=O)O1)C(OC)/C=C/C=C(\C)C2 (stereo partly specified)
IC50 (SK-BR-3): 1.2 pM
IC50 (KB): 1.6 pM

COc1cc2cc(c1Cl)N(C)C(=O)CC(OC(=O)[C@H](C)N(C)C(=O)CCC(C)(C)SSCCCC(=O)O)C1(C)OC1C(C)C1CC(O)(NC(=O)O1)C(OC)/C=C/C=C(\C)C2 (stereo partly specified)
IC50 (SK-BR-3): 7100 pM
IC50 (KB): 23000 pM

COc1cc2cc(c1Cl)N(C)C(=O)CC(OC(=O)[C@H](C)N(C)C(=O)CCS)C1(C)OC1C(C)C1CC(O)(NC(=O)O1)C(OC)/C=C/C=C(\C)C2 (stereo partly specified)
IC50 (SK-BR-3): 1100 pM
IC50 (KB): 1100 pM

COc1cc2cc(c1Cl)N(C)C(=O)CC(OC(=O)[C@@H](C)N(C)C(=O)CC[C@H](C)SSC)C1(C)OC1C(C)C1CC(O)(NC(=O)O1)C(OC)/C=C/C=C(\C)C2 (stereo partly specified)
IC50 (SK-BR-3): > 3000 pM
IC50 (KB): > 3000 pM

COc1cc2cc(c1Cl)N(C)C(=O)CC(OC(=O)[C@H](C)N(C)C(=O)CCSSCCC(=O)N(C)[C@@H](C)C(=O)OC1CC(=O)N(C)c3cc(cc(OC)c3Cl)C/C(C)=C/C=C/C(OC)C3(O)CC(OC(=O)N3)C(C)C3OC13C)C1(C)OC1C(C)C1CC(O)(NC(=O)O1)C(OC)/C=C/C=C(\C)C2 (stereo partly specified)
IC50 (SK-BR-3): 100 pM
IC50 (KB): 140 pM

COc1cc2cc(c1Cl)N(C)C(=O)CC(OC(=O)[C@@H](C)N(C)C(=O)CC[C@@H](C)SSC)C1(C)OC1C(C)C1CC(O)(NC(=O)O1)C(OC)/C=C/C=C(\C)C2 (stereo partly specified)
IC50 (SK-BR-3): 2200 pM
IC50 (KB): 2400 pM

COc1cc2cc(c1Cl)N(C)C(=O)C[C@H](OC(=O)[C@H](C)N(C)C(C)=O)[C@]1(C)O[C@H]1[C@H](C)[C@@H]1C[C@@](O)(NC(=O)O1)[C@H](OC)/C=C/C=C(\C)C2 [MAYTANSINE]
IC50 (OVCAR-3): 100 pM
IC50 (SK-BR-3): 30 pM
IC50 (SW-620): > 100 pM
IC50 (A-431): 40 pM
IC50 (MCF7): 44 pM
IC50 (HCT-15): 750 pM
IC50 (A-375): 37 pM
IC50 (A549): 160 pM
IC50 (KB): 34 pM

COc1cc2cc(c1Cl)N(C)C(=O)CC(OC(=O)[C@@H](C)N(C)C(=O)CCC(C)(C)SSC)C1(C)OC1C(C)C1CC(O)(NC(=O)O1)C(OC)/C=C/C=C(\C)C2 (stereo partly specified)
IC50 (SK-BR-3): > 300 pM
IC50 (KB): > 300 pM

COc1cc2cc(c1Cl)N(C)C(=O)CC(OC(=O)[C@@H](C)N(C)C(=O)CCSSC)C1(C)OC1C(C)C1CC(O)(NC(=O)O1)C(OC)/C=C/C=C(\C)C2 (stereo partly specified)
IC50 (SK-BR-3): 6000 pM
IC50 (KB): 3000 pM

COc1cc2cc(c1Cl)N(C)C(=O)CC(OC(=O)[C@@H](C)N(C)C(=O)CCS)C1(C)OC1C(C)C1CC(O)(NC(=O)O1)C(OC)/C=C/C=C(\C)C2 (stereo partly specified)
IC50 (SK-BR-3): > 3000 pM
IC50 (KB): > 3000 pM

COc1cc2cc(c1Cl)N(C)C(=O)CC(OC(=O)[C@H](C)N(C)C(=O)CCC(C)(C)S)C1(C)OC1C(C)C1CC(O)(NC(=O)O1)C(OC)/C=C/C=C(\C)C2 (stereo partly specified)
IC50 (SK-BR-3): 120 pM
IC50 (KB): 290 pM

COc1cc2cc(c1Cl)N(C)C(=O)CC(OC(=O)[C@H](C)N(C)C(=O)CCSSc1ccccc1)C1(C)OC1C(C)C1CC(O)(NC(=O)O1)C(OC)/C=C/C=C(\C)C2 (stereo partly specified)
IC50 (KB): 100 pM

COc1cc2cc(c1Cl)N(C)C(=O)CC(OC(=O)[C@H](C)N(C)C(=O)CCCSSC)C1(C)OC1C(C)C1CC(O)(NC(=O)O1)C(OC)/C=C/C=C(\C)C2 (stereo partly specified)
IC50 (SK-BR-3): 38 pM
IC50 (KB): 8.5 pM

COc1cc2cc(c1Cl)N(C)C(=O)CC(OC(=O)[C@H](C)N(C)C(=O)CSSC)C1(C)OC1C(C)C1CC(O)(NC(=O)O1)C(OC)/C=C/C=C(\C)C2 (stereo partly specified) [METHYLDITHIOACETYL MAYTANSINOID]
IC50 (KB): 190 pM

COc1cc2cc(c1Cl)N(C)C(=O)CC(OC(=O)[C@@H](C)N(C)C(=O)CCC(C)SSC)C1(C)OC1C(C)C1CC(O)(NC(=O)O1)C(OC)/C=C/C=C(\C)C2 (mixture of isomers)
IC50 (SK-BR-3): 220 pM
IC50 (KB): 1200 pM

COc1cc2cc(c1Cl)N(C)C(=O)CC(OC(=O)[C@@H](C)N(C)C(=O)CCCSSC)C1(C)OC1C(C)C1CC(O)(NC(=O)O1)C(OC)/C=C/C=C(\C)C2 (stereo partly specified)
IC50 (KB): 2000 pM

COc1cc2cc(c1Cl)N(C)C(=O)CC(OC(=O)[C@H](C)N(C)C(=O)CCC(C)S)C1(C)OC1C(C)C1CC(O)(NC(=O)O1)C(OC)/C=C/C=C(\C)C2 (stereo partly specified)
IC50 (SK-BR-3): 31 pM
IC50 (KB): 77 pM

COc1cc2cc(c1Cl)N(C)C(=O)CC(OC(=O)[C@H](C)N(C)C(=O)CCC(C)(C)SSC)C1(C)OC1C(C)C1CC(O)(NC(=O)O1)C(OC)/C=C/C=C(\C)C2 (stereo partly specified)
IC50 (SK-BR-3): 3.2 pM
IC50 (KB): 1.1 pM

COc1cc2cc(c1Cl)N(C)C(=O)CC(OC(=O)[C@H](C)N(C)C(=O)CC[C@H](C)SSC)C1(C)OC1C(C)C1CC(O)(NC(=O)O1)C(OC)/C=C/C=C(\C)C2 (stereo partly specified)
IC50 (SK-BR-3): 32 pM
IC50 (KB): 40 pM

COc1cc2cc(c1Cl)N(C)C(=O)CC(OC(=O)[C@H](C)N(C)C(=O)CCSSC)C1(C)OC1C(C)C1CC(O)(NC(=O)O1)C(OC)/C=C/C=C(\C)C2 (stereo partly specified)
IC50 (OVCAR-3): 50 pM
IC50 (SK-BR-3): 14 pM
IC50 (SW-620): 40 pM
IC50 (A-431): < 30 pM
IC50 (MCF7): < 30 pM
IC50 (HCT-15): 130 pM
IC50 (A-375): 30 pM
IC50 (A549): 120 pM
IC50 (KB): 29 pM

COc1cc2cc(c1Cl)N(C)C(=O)CC(OC(=O)[C@H](C)N(C)C(=O)CCSSC(C)CCC(=O)O)C1(C)OC1C(C)C1CC(O)(NC(=O)O1)C(OC)/C=C/C=C(\C)C2 (stereo partly specified)
IC50 (SK-BR-3): 3400 pM
IC50 (KB): 1800 pM

COc1cc2cc(c1Cl)N(C)C(=O)CC(OC(=O)[C@@H](C)N(C)C(=O)CCC(C)(C)S)C1(C)OC1C(C)C1CC(O)(NC(=O)O1)C(OC)/C=C/C=C(\C)C2 (stereo partly specified)
IC50 (SK-BR-3): 3300 pM
IC50 (KB): > 1000 pM
